Common to all, as to type: functional
Assay [1] has as its system Mus musculus. Nature of the assay: Antiinflammatory activity in mouse assessed as inhibition of xylene-induced ear edema at 40 mg/kg, po. The gist of the method:
(§1)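 Male and female Kunming mice (20–26 g) given the test substance by the oral route at 40 mg/kg. Percent inhibition was scored in the xylene-induced ear edema model (anti-inflammatory) or the acetic acid-induced writhing model (analgesic).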

The test system of assay [2] is Mus musculus. Put plainly: Analgesic activity in Kunming mouse assessed as inhibition of acetic acid-induced writhing response at 40 mg/kg, po. The gist of the method:
as §1
Background: In writhing tests, fewer writhes than in controls are read as antinociception.

Assay [3] concerns Mus musculus. Put plainly: Antiinflammatory activity in orally dosed mouse assessed as inhibition of xylene-induced ear edema. To be noted: po. Summed up:
(§2)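 Male and female Kunming mice (20–26 g) dosed orally. ED50 was determined in the xylene-induced ear edema model (anti-inflammatory) or the acetic acid-induced writhing model (analgesic).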

In assay [4] the test system is Mus musculus. Put plainly: Analgesic activity in orally dosed Kunming mouse assessed as inhibition of acetic acid-induced writhing response. To be noted: po. Summed up: as §2
The test system of a further assay is Rattus norvegicus. Put plainly: Antiinflammatory activity in rat assessed as inhibition of carrageenan-induced paw edema. (In general: The carrageenan paw model is a standard test of acute inflammation.)

In the case of `CN1CCN(C(=O)c2cc(-c3ccc(F)cc3F)ccc2OC(=O)c2ccccc2)CC1`, the inhibition in vivo (in general, the drop in the measured response relative to a control, in per cent) at 40 mg/kg with Mus musculus [1] stood at 27.5%; in the assay on Mus musculus [2], 88.3%.
With `CC(=O)Oc1ccc(-c2ccc(F)cc2F)cc1C(=O)O`, the inhibition in vivo at 40 mg/kg in the assay on Mus musculus [1] stood at 13.7%; in the assay with Mus musculus [2], 0%.
The corresponding values for `O=C(Oc1ccc(-c2ccc(F)cc2F)cc1C(=O)O)c1ccccc1` are 16.1% and 7.97%.
In the same order, the values of `CC(=O)Oc1ccc(-c2ccc(F)cc2F)cc1C(=O)Nc1cc(C)ccc1C` are 22% and 13.2%.
The corresponding values for `Cc1ccccc1NC(=O)c1cc(-c2ccc(F)cc2F)ccc1OC(=O)c1ccccc1` are 21.4% and 20.8%.
On to `CCN(CC)C(=O)c1cc(-c2ccc(F)cc2F)ccc1OC(=O)c1ccccc1`, for which the inhibition in vivo at 40 mg/kg came to 65.2% in the assay on Mus musculus [1] and 0% with Mus musculus [2]. Also, the ED50 – broadly, the dose that gives a 50% effect, or the effect in half of the subjects – in the assay on Mus musculus [3] stood at 25.7 mg/kg.
For `CC(=O)Oc1ccc(-c2ccc(F)cc2F)cc1C(=O)NN1CCOCC1`, the results for the inhibition in vivo at 40 mg/kg in the assay on Mus musculus [1] and in the assay on Mus musculus [2] were 0% and 28.5%, respectively.
For the molecule `CNC(=O)c1cc(-c2ccc(F)cc2F)ccc1OC(=O)c1ccccc1`, the inhibition in vivo at 40 mg/kg in the assay on Mus musculus [1] came out at 68.9%; with Mus musculus [2], 47.5%. The ED50 in the assay with Mus musculus [3] was determined as 24.2 mg/kg; in the assay on Mus musculus [4], 43.8 mg/kg.
With `O=C(Oc1ccc(-c2ccc(F)cc2F)cc1C(=O)Nc1ccccc1)c1ccccc1`, the inhibition in vivo at 40 mg/kg was found to be 19.8% with Mus musculus [1] and 5.57% in the assay with Mus musculus [2].
In the same order, the values of `CC(=O)Oc1ccc(-c2ccc(F)cc2F)cc1C(=O)Nc1ccccc1Cl` are 41.4% and 11.7%.
The corresponding values for `CC(=O)Oc1ccc(-c2ccc(F)cc2F)cc1C(=O)Nc1ccc(Cl)cc1` are 0% and 29.9%.
In the same order, the values of `CC(=O)Oc1ccc(-c2ccc(F)cc2F)cc1C(=O)Nc1ccccc1C` are 19.6% and 12.3%.
Take `CC(=O)Oc1ccc(-c2ccc(F)cc2F)cc1C(=O)Nc1ccc(C)cc1`: the inhibition in vivo at 40 mg/kg worked out at 36.4% in the assay on Mus musculus [1] and 31% in the assay with Mus musculus [2].
As to `CC(=O)Oc1ccc(-c2ccc(F)cc2F)cc1C(=O)NCc1ccccc1`, the values for the inhibition in vivo at 40 mg/kg in the assay with Mus musculus [1] and in the assay on Mus musculus [2] were 34.1% and 16.6%, respectively.
In the same order, the values of `CCNC(=O)c1cc(-c2ccc(F)cc2F)ccc1OC(C)=O` are 5.38% and 23.9%.
In the same order, the values of `CC(=O)Oc1ccc(-c2ccc(F)cc2F)cc1C(=O)NC1CCCCC1` are 0% and 15.6%.
In the same order, the values of `CC(=O)Oc1ccc(-c2ccc(F)cc2F)cc1C(=O)Nc1ccccc1` are 23.2% and 8.9%.
As to `CC(=O)Oc1ccc(-c2ccc(F)cc2F)cc1C(=O)Nc1cccc(C)c1`, the inhibition in vivo at 40 mg/kg in the assay on Mus musculus [1] was found to be 12.8%; in the assay on Mus musculus [2] it was 19%.
In the same order, the values of `CNC(=O)c1cc(-c2ccc(F)cc2F)ccc1OC(C)=O` are 48.8% and 29.9%.
Regarding `O=C(O)c1cc(-c2ccc(F)cc2F)ccc1O` [DIFLUNISAL], the inhibition in vivo at 40 mg/kg in the assay with Mus musculus [1] was found to be 39.9%; in the assay with Mus musculus [2], 8.33%. In addition, the ED50 with Rattus norvegicus came to 59.6 mg/kg.

The values are drawn from ChEMBL document CHEMBL1154511, “Synthesis and biological evaluation of amide derivatives of diflunisal as potential anti-inflammatory agents” (2009).
